Measured values as given in ChEMBL document CHEMBL4602668, “Oxygenated Cyclohexene Derivatives and Other Constituents from the Roots of Monanthotaxis trichocarpa” (J Nat Prod, 2020).
In brackets after ≈: the same amount, converted by molar mass. Activity calls are given as the source filed them. The calls are words filed in the database; no cut-off is given here.

Legend:
Escherichia coli = assay: Antibacterial activity against Escherichia coli at 5 mM incubated for 18 hrs by AlamarBlue assay; format: functional, organism-based
Bacillus subtilis = assay: Antibacterial activity against Bacillus subtilis incubated for 18 hrs by AlamarBlue assay; format: functional
MCF7 = assay: Cytotoxicity against human MCF7 cells after 24 hrs by PrestoBlue cell viability reagent based assay; format: functional; conditions: MCF7, 24 h
Procedure, shortened: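 MCF-7 cells were kept in exponential growth in DMEM with 10% fetal calf serum, reseeded in 96-well plates, and settled 24 h. Compounds were added from DMSO stock (final solvent 0.3% v/v) in 2-fold dilutions for 24 h. Viability was read as resorufin fluorescence (ex 544/em 590 nm) and expressed as % of solvent-only control. EC50 came from three independent replicate experiments.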

SMILES | Activity (Escherichia coli) | MIC (Bacillus subtilis) [µM] | EC50 (MCF7) [µM]
CO[C@H]1C=C[C@@H](OC(=O)c2ccccc2)[C@@H](OC)[C@]1(O)COC(=O)c1ccccc1 | inactive |  | 
CO[C@@H]1[C@H](OC(=O)c2ccccc2)C=C[C@@H](O)[C@@]1(O)COC(=O)c1ccccc1 | inactive |  | 
O=C(OCc1ccccc1)c1ccccc1 | inactive |  | 
CC[C@H](CC[C@@H](C)[C@H]1CC[C@H]2[C@@H]3CC=C4C[C@@H](O)CC[C@]4(C)[C@H]3CC[C@]12C)C(C)C | inactive |  | 
COc1c(Cc2ccccc2O)c(O)c(Cc2ccccc2O)c(O)c1C(=O)CCc1ccccc1 | inactive |  | 
COc1cc(O)cc(O)c1C(=O)CCc1ccccc1 | inactive |  | 
CC(=O)O[C@@H]1C=C[C@@H](OC(=O)c2ccccc2)[C@H](O)[C@]1(O)COC(=O)c1ccccc1 | inactive |  | 
CC[C@H](/C=C/[C@@H](C)[C@H]1CC[C@H]2[C@@H]3CC=C4C[C@@H](O)CC[C@]4(C)[C@H]3CC[C@]12C)C(C)C | inactive |  | 
COc1ccccc1COC(=O)c1ccccc1 | inactive |  | 
COc1cc(O)c(Cc2ccccc2O)c(O)c1C(=O)CCc1ccccc1 [UVARETIN] | inactive | 18 (≈ 6.81 µg/mL) | 10.2
COc1ccc(C(=O)C(C)c2ccc(O)cc2)c(O)c1 (centres undefined) | inactive |  | 
CO[C@H]1[C@H](OC(=O)c2ccccc2)C=C[C@H](Cl)[C@]1(O)COC(=O)c1ccccc1 | inactive |  | 
